# Measurements from ChEMBL document CHEMBL1153588, “DNA sequence selectivity of hairpin polyamide turn units” (Bioorg Med Chem Lett, 2009).
# Experiments:
# Format in all cases: nucleic-acid assay
# Nucleic Acid [1] = assay: Binding affinity to 11mer DNA duplex 5'-CTATGGTAGAC-3' assessed as change in melting temperature by spectroscopic analysis
# In short: (§1)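 Duplex melting temperatures were measured on a spectrophotometer with a thermo-controlled cell holder in 10 mM sodium cacodylate buffer.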
# Nucleic Acid [2] = assay: Binding affinity to 5'-ATGGTT-3' in Escherichia coli pCDMF6 by DNase1 foot-printing titration method
# In short: (§2)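 The plasmid target was built by ligating an annealed synthetic oligonucleotide pair carrying the tandem match sites. A primer was 5'-end-labelled with ³²P, and binding was measured by DNase I footprinting titrations.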
# Nucleic Acid [3] = assay: Binding affinity to 5'-ATGGTA-3' in Escherichia coli pCDMF6 by DNase1 foot-printing titration method; in short: as §2
# Nucleic Acid [4] = assay: Binding affinity to 5'-ATGGTTC-3' in Escherichia coli pCDMF6 by DNase1 foot-printing titration method; in short: as §2
# Nucleic Acid [5] = assay: Binding affinity to 5'-ATGGTG-3' in Escherichia coli pCDMF6 by DNase1 foot-printing titration method; in short: as §2
# Nucleic Acid [6] = assay: Binding affinity to 11mer DNA duplex 5'-CTCTGGCACAC-3' assessed as change in melting temperature by spectroscopic analysis; in short: as §1
# Nucleic Acid [7] = assay: Binding affinity to 11mer DNA duplex 5'-CTCTGTTACCA-3' assessed as change in melting temperature by spectroscopic analysis; in short: as §1
# Nucleic Acid [8] = assay: Binding affinity to 11mer DNA duplex 5'-CTATGTTACCA-3' assessed as change in melting temperature by spectroscopic analysis; in short: as §1
SMILES,ΔTm (Nucleic Acid [1]),Ka (Nucleic Acid [2]),Ka (Nucleic Acid [3]),Ka (Nucleic Acid [4]),Ka (Nucleic Acid [5]),further results
CN(C)CCCNC(=O)CCNC(=O)c1cc(NC(=O)c2cc(NC(=O)c3nc(NC(=O)[C@H](N)CCNC(=O)c4cc(NC(=O)c5nc(NC(=O)c6nccn6C)cn5C)cn4C)cn3C)cn2C)cn1C,,,,,,ΔTm (Nucleic Acid [6]): 8.3 °C
CN(C)CCCNC(=O)CCNC(=O)c1cc(NC(=O)c2cc(NC(=O)c3nc(NC(=O)C[C@H](N)CNC(=O)c4cc(NC(=O)c5nc(NC(=O)c6nccn6C)cn5C)cn4C)cn3C)cn2C)cn1C,,,,,,ΔTm (Nucleic Acid [6]): 6 °C
CN(C)CCCNC(=O)CCNC(=O)c1cc(NC(=O)c2cc(NC(=O)c3cc(NC(=O)[C@H](N)CCNC(=O)c4cc(NC(=O)c5cc(NC(=O)c6nccn6C)cn5C)cn4C)cn3C)cn2C)cn1C,,,,,,ΔTm (Nucleic Acid [7]): 10.9 °C; ΔTm (Nucleic Acid [8]): 15.9 °C
CN(C)CCCNC(=O)CCNC(=O)c1cc(NC(=O)c2cc(NC(=O)c3nc(NC(=O)C[C@@H](N)CNC(=O)c4cc(NC(=O)c5nc(NC(=O)c6nccn6C)cn5C)cn4C)cn3C)cn2C)cn1C,,,,,,ΔTm (Nucleic Acid [6]): 6.7 °C
CN(C)CCCNC(=O)CCNC(=O)c1cc(NC(=O)c2cc(NC(=O)c3cc(NC(=O)C[C@H](N)CNC(=O)c4cc(NC(=O)c5cc(NC(=O)c6nccn6C)cn5C)cn4C)cn3C)cn2C)cn1C,,,,,,ΔTm (Nucleic Acid [7]): 11.6 °C; ΔTm (Nucleic Acid [8]): 17 °C
CN(C)CCCNC(=O)CCNC(=O)c1cc(NC(=O)c2cc(NC(=O)c3cc(NC(=O)C[C@@H](N)CNC(=O)c4cc(NC(=O)c5cc(NC(=O)c6nccn6C)cn5C)cn4C)cn3C)cn2C)cn1C,,,,,,ΔTm (Nucleic Acid [7]): 13 °C; ΔTm (Nucleic Acid [8]): 18 °C
CC(=O)N[C@@H](CNC(=O)c1cc(NC(=O)c2nc(NC(=O)c3nccn3C)cn2C)cn1C)CC(=O)Nc1cc(C(=O)Nc2cc(C(=O)Nc3cc(C(=O)NCCC(=O)NCCCN(C)C)n(C)c3)n(C)c2)n(C)c1,12.2 °C,2 ×10⁹ /M,5.2 ×10⁹ /M,8.9 ×10⁷ /M,< 1 ×10⁷ /M,

# Continued, in another order:
ΔTm (Nucleic Acid [1]),Ka (Nucleic Acid [2]),Ka (Nucleic Acid [3]),Ka (Nucleic Acid [4]),Ka (Nucleic Acid [5]),SMILES,further results
5.8 °C,,,,,CN(C)CCCNC(=O)CCNC(=O)c1cc(NC(=O)c2cc(NC(=O)c3cc(NC(=O)[C@@H](O)CCNC(=O)c4cc(NC(=O)c5nc(NC(=O)c6nccn6C)cn5C)cn4C)cn3C)cn2C)cn1C,
14.7 °C,1.1 ×10⁹ /M,1.3 ×10⁹ /M,6 ×10⁷ /M,< 1 ×10⁷ /M,CN(C)CCCNC(=O)CCNC(=O)c1cc(NC(=O)c2cc(NC(=O)c3cc(NC(=O)C[C@H](N)CNC(=O)c4cc(NC(=O)c5nc(NC(=O)c6nccn6C)cn5C)cn4C)cn3C)cn2C)cn1C,
8.3 °C,,,,,CN(C)CCCNC(=O)CCNC(=O)c1cc(NC(=O)c2cc(NC(=O)c3cc(NC(=O)[C@H](F)CCNC(=O)c4cc(NC(=O)c5nc(NC(=O)c6nccn6C)cn5C)cn4C)cn3C)cn2C)cn1C,
9.2 °C,2.1 ×10⁸ /M,2 ×10⁸ /M,< 1 ×10⁷ /M,< 1 ×10⁷ /M,CN(C)CCCNC(=O)CCNC(=O)c1cc(NC(=O)c2cc(NC(=O)c3cc(NC(=O)CCCNC(=O)c4cc(NC(=O)c5nc(NC(=O)c6nccn6C)cn5C)cn4C)cn3C)cn2C)cn1C,
10 °C,,,,,CN(C)CCCNC(=O)CCNC(=O)c1cc(NC(=O)c2cc(NC(=O)c3cc(NC(=O)[C@H](O)CCNC(=O)c4cc(NC(=O)c5nc(NC(=O)c6nccn6C)cn5C)cn4C)cn3C)cn2C)cn1C,
14.7 °C,1.6 ×10⁹ /M,1.7 ×10⁹ /M,3.9 ×10⁷ /M,< 1 ×10⁷ /M,CN(C)CCCNC(=O)CCNC(=O)c1cc(NC(=O)c2cc(NC(=O)c3cc(NC(=O)[C@H](N)CCNC(=O)c4cc(NC(=O)c5nc(NC(=O)c6nccn6C)cn5C)cn4C)cn3C)cn2C)cn1C,
7.9 °C,,,,,CN(C)CCCNC(=O)CCNC(=O)c1cc(NC(=O)c2cc(NC(=O)c3cc(NC(=O)[C@@H](F)CCNC(=O)c4cc(NC(=O)c5nc(NC(=O)c6nccn6C)cn5C)cn4C)cn3C)cn2C)cn1C,
10.1 °C,3.2 ×10⁸ /M,2.1 ×10⁸ /M,< 1 ×10⁷ /M,< 1 ×10⁷ /M,CC(=O)N[C@H](CCNC(=O)c1cc(NC(=O)c2nc(NC(=O)c3nccn3C)cn2C)cn1C)C(=O)Nc1cc(C(=O)Nc2cc(C(=O)Nc3cc(C(=O)NCCC(=O)NCCCN(C)C)n(C)c3)n(C)c2)n(C)c1,
14.9 °C,3.3 ×10⁹ /M,1.8 ×10⁹ /M,5 ×10⁷ /M,< 1 ×10⁷ /M,CN(C)CCCNC(=O)CCNC(=O)c1cc(NC(=O)c2cc(NC(=O)c3cc(NC(=O)C[C@@H](N)CNC(=O)c4cc(NC(=O)c5nc(NC(=O)c6nccn6C)cn5C)cn4C)cn3C)cn2C)cn1C,
